Measurements: ChEMBL document CHEMBL1149102, “De novo design, synthesis, and pharmacology of alpha-melanocyte stimulating hormone analogues derived from somatostatin by a hybrid approach” (J Med Chem, 2004)
Each block holds one compound with its values, some of them ahead of it.

Experiments:
[1] = test system: melanocyte-stimulating hormone receptor (Rana pipiens); assay: Inhibition of 1 nM alpha melanocortin stimulating hormone from frog skin; No activity up to 10^-5 M.
Melanocortin receptor 5 [2] = target: T1, Melanocortin receptor 5 (Mus musculus, UniProt P41149); assay: Maximum agonist response for mouse melanocortin 5 receptor (MC5R); type: functional
T1 sequence (P41149 whole entry): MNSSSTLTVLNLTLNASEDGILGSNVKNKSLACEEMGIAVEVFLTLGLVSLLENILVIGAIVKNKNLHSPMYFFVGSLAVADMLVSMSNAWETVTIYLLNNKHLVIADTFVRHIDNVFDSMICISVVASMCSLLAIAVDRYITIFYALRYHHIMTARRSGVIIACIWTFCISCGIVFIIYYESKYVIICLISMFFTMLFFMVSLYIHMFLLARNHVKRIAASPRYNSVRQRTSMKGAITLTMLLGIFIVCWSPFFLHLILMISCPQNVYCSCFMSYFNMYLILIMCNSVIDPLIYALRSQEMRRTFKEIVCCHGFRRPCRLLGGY
In short: (§1)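 Cells stably expressing wild-type mouse (MC3R: rat) melanocortin receptor, transfected with 4 μg CRE/β-galactosidase reporter; 5000–15 000 cells plated, incubated overnight. At 48 h post-transfection, stimulated 6 h in DMEM with 0.1 mg/mL BSA and 0.1 mM IBMX; forskolin 10^-4 M reference.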

[3] = target: T2, Melanocyte-stimulating hormone receptor (Mus musculus, UniProt Q01727); assay: Maximal agonist response of mouse melanocortin 1 receptor (MC1R); type: functional
T2 sequence (Q01727 whole entry): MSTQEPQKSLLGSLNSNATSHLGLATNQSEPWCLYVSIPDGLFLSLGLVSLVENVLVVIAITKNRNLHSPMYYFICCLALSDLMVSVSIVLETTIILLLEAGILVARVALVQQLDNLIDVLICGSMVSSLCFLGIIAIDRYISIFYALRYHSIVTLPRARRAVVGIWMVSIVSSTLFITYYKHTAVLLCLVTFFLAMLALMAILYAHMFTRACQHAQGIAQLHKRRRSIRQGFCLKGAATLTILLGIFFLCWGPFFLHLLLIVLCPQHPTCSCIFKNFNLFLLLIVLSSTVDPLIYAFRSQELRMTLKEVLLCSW
In short: as §1

Melanocortin receptor 3 [4] = target: T3, Melanocortin receptor 3 (Rattus norvegicus, UniProt P32244); assay: Maximal agonist response at rat melanocortin 3 receptor (MC3R); type: functional
T3 sequence (P32244 whole entry): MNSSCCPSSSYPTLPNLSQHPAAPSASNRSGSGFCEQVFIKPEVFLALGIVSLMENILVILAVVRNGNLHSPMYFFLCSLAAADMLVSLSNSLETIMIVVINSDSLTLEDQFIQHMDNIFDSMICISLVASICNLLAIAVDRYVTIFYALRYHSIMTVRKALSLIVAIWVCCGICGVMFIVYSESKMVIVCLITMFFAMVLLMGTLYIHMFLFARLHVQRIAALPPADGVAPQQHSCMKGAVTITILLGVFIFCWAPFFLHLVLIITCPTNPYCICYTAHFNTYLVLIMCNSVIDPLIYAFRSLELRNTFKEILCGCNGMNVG
In short: as §1

Melanocortin receptor 4 [5] = target: T4, Melanocortin receptor 4 (Mus musculus, UniProt P56450); assay: Effective concentration for maximum agonist response towards mouse melanocortin 4 receptor; type: functional
T4 sequence (P56450 whole entry): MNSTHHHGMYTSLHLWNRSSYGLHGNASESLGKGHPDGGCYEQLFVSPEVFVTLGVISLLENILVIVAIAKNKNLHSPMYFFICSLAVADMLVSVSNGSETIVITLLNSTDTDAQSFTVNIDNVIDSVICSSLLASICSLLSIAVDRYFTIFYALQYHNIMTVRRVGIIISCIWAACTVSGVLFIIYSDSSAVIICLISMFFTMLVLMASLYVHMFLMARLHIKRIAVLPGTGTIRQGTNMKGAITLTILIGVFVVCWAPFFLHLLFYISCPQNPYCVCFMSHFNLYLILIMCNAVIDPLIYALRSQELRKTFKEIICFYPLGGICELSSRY
In short: as §1

[6] = test system: melanocyte-stimulating hormone receptor (Rana pipiens); assay: Maximum agonist response for frog skin melanocortin 1 receptor (MC1R); No activity up to 10^-5M
[7] = target: T2, Melanocyte-stimulating hormone receptor; assay: Effective concentration for maximum agonist response towards mouse melanocortin 1 receptor (MC1R); No activity up to 10^-5 M; type: functional
In short: as §1

Melanocortin receptor 5 [8] = target: T1, Melanocortin receptor 5; assay: Effective concentration for maximum agonist response towards mouse melanocortin 5 receptor (MC5R); No activity up to 10^-5 M; type: functional
In short: as §1

Melanocortin receptor 3 [9] = target: T3, Melanocortin receptor 3; assay: Effective concentration for maximum agonist response towards rat melanocortin 3 receptor (MC3R); No activity up to 10e-5 M; type: functional
In short: as §1

Melanocortin receptor 4 [10] = target: T4, Melanocortin receptor 4; assay: Effective concentration for maximum agonist response towards mouse melanocortin 4 receptor (MC4R); No activity up to 10^-5 M; type: functional
In short: as §1

[11] = test system: Melanocortin receptor 1 (Rana pipiens); assay: Inhibition of 1 nM alpha melanocortin stimulating hormone (MSH) from frog skin; antagonist

IC50 [1]: Not Active | EC50 (Melanocortin receptor 5 [2]): 0.12 nM | EC50 [3]: 1.5 nM | EC50 (Melanocortin receptor 3 [4]): 3 nM | EC50 (Melanocortin receptor 4 [5]): 1.4 nM
SMILES: C[C@@H](O)[C@H](NC(=O)[C@H]1CSSC[C@H](NC(=O)[C@H](N)Cc2ccccc2)C(=O)N[C@@H](Cc2c[nH]cn2)C(=O)N[C@@H](Cc2ccccc2)C(=O)N[C@@H](CCCN=C(N)N)C(=O)N[C@H](Cc2c[nH]c3ccccc23)C(=O)N1)C(N)=O

EC50 [6]: Not Active | IC50 [1]: Not Active
SMILES: C[C@@H](O)[C@H](NC(=O)[C@@H]1CSSC[C@H](NC(=O)[C@H](N)Cc2ccccc2)C(=O)N[C@@H](Cc2c[nH]cn2)C(=O)N[C@@H](Cc2ccc(I)cc2)C(=O)N[C@@H](CCCN=C(N)N)C(=O)N[C@H](Cc2c[nH]c3ccccc23)C(=O)N1)C(N)=O

IC50 [1]: Not Active
SMILES: C[C@@H](O)[C@H](NC(=O)[C@@H]1CCSSC[C@H](NC(=O)[C@H](N)Cc2ccccc2)C(=O)N[C@@H](Cc2c[nH]cn2)C(=O)N[C@H](Cc2ccccc2)C(=O)N[C@@H](CCCN=C(N)N)C(=O)N[C@@H](Cc2c[nH]c3ccccc23)C(=O)N1)C(N)=O

IC50 [1]: Not Active
SMILES: C[C@@H](O)[C@H](NC(=O)[C@H]1CSSC[C@H](NC(=O)[C@@H](N)Cc2ccccc2)C(=O)N[C@@H](Cc2c[nH]cn2)C(=O)N[C@H](Cc2ccccc2)C(=O)N[C@@H](CCCN=C(N)N)C(=O)N[C@H](Cc2c[nH]c3ccccc23)C(=O)N1)C(N)=O

EC50 [6]: Not Active | IC50 [1]: Not Active
SMILES: C[C@@H](O)[C@H](NC(=O)[C@@H]1CSSC[C@@H](NC(=O)[C@H](N)Cc2ccccc2)C(=O)N[C@@H](Cc2c[nH]cn2)C(=O)N[C@@H](Cc2ccc3ccccc3c2)C(=O)N[C@@H](CCCN=C(N)N)C(=O)N[C@H](Cc2c[nH]c3ccccc23)C(=O)N1)C(N)=O

IC50 [1]: Not Active
SMILES: C[C@@H](O)[C@H](NC(=O)[C@@H]1CSSC[C@H](NC(=O)[C@H](N)Cc2ccccc2)C(=O)N[C@@H](Cc2c[nH]cn2)C(=O)N[C@@H](Cc2cccc3ccccc23)C(=O)N[C@@H](CCCN=C(N)N)C(=O)N[C@H](Cc2c[nH]c3ccccc23)C(=O)N1)C(N)=O

IC50 [1]: Not Active
SMILES: C[C@@H](O)[C@H](NC(=O)[C@@H]1CSSC[C@H](NC(=O)[C@H](N)Cc2ccccc2)C(=O)N[C@@H](Cc2c[nH]cn2)C(=O)N[C@@H](Cc2ccc(F)cc2)C(=O)N[C@@H](CCCN=C(N)N)C(=O)N[C@H](Cc2c[nH]c3ccccc23)C(=O)N1)C(N)=O

IC50 [1]: Not Active
SMILES: C[C@@H](O)[C@H](NC(=O)[C@@H]1CSSC[C@H](NC(=O)[C@H](N)Cc2ccccc2)C(=O)N[C@@H](Cc2c[nH]cn2)C(=O)N[C@H](Cc2ccc(Cl)cc2)C(=O)N[C@@H](CCCN=C(N)N)C(=O)N[C@@H](Cc2c[nH]c3ccccc23)C(=O)N1)C(N)=O

EC50 (Melanocortin receptor 5 [2]): 0.11 nM | EC50 [3]: 0.37 nM | EC50 (Melanocortin receptor 3 [4]): 7.3 nM | EC50 (Melanocortin receptor 4 [5]): 0.67 nM
SMILES: C[C@H](O)[C@@H](NC(=O)[C@H]1CSSC[C@H](NC(=O)[C@H](N)Cc2ccccc2)C(=O)N[C@@H](Cc2cnc[nH]2)C(=O)N[C@@H](Cc2ccc(Cl)cc2)C(=O)N[C@@H](CCCNC(=N)N)C(=O)N[C@H](Cc2c[nH]c3ccccc23)C(=O)N1)C(N)=O

Further lines, the compound ahead of its results:

SMILES: C[C@@H](O)[C@H](NC(=O)[C@H]1NC(=O)[C@H]([C@@H](C)O)NC(=O)[C@H](CCCN=C(N)N)NC(=O)[C@@H](Cc2ccccc2)NC(=O)[C@H](Cc2ccccc2)NC(=O)[C@@H](NC(=O)[C@H](N)Cc2ccccc2)CSSC1(C)C)C(N)=O
EC50 [6]: Not Active | IC50 [1]: Not Active

SMILES: C[C@@H](O)[C@H](NC(=O)[C@@H]1CCSSC[C@H](NC(=O)[C@H](N)Cc2ccccc2)C(=O)N[C@@H](Cc2cnc[nH]2)C(=O)N[C@H](Cc2ccccc2)C(=O)N[C@@H](CCCNC(=N)N)C(=O)N[C@@H](Cc2c[nH]c3ccccc23)C(=O)N1)C(N)=O
EC50 (Melanocortin receptor 5 [2]): 2.2 nM | EC50 [3]: 5.1 nM | EC50 (Melanocortin receptor 4 [5]): 51 nM

SMILES: C[C@H](O)[C@@H](NC(=O)[C@H]1CSSC[C@H](NC(=O)[C@@H](N)Cc2ccccc2)C(=O)N[C@@H](Cc2c[nH]cn2)C(=O)N2Cc3ccccc3C[C@H]2C(=O)N[C@@H](CCCN=C(N)N)C(=O)N[C@H](Cc2c[nH]c3ccccc23)C(=O)N1)C(N)=O
EC50 [6]: Not Active | EC50 [7]: Not Active | EC50 (Melanocortin receptor 5 [8]): Not Active | EC50 (Melanocortin receptor 3 [9]): Not Active | EC50 (Melanocortin receptor 4 [10]): Not Active

SMILES: C[C@@H](O)[C@H](NC(=O)[C@H]1NC(=O)[C@H]([C@@H](C)O)NC(=O)[C@H](CCCN=C(N)N)NC(=O)[C@@H](Cc2c[nH]c3ccccc23)NC(=O)[C@H](Cc2ccc(I)cc2)NC(=O)[C@@H](NC(=O)[C@H](N)Cc2ccccc2)CSSC1(C)C)C(N)=O
EC50 [6]: Not Active

SMILES: C[C@@H](O)[C@H](NC(=O)[C@H]1CCSSC[C@H](NC(=O)[C@@H](N)Cc2ccccc2)C(=O)N[C@@H](Cc2cnc[nH]2)C(=O)N[C@H](Cc2ccccc2)C(=O)N[C@@H](CCCNC(=N)N)C(=O)N[C@H](Cc2c[nH]c3ccccc23)C(=O)N1)C(N)=O
EC50 (Melanocortin receptor 3 [4]): 75 nM

SMILES: C[C@@H](O)[C@H](NC(=O)[C@H]1NC(=O)[C@H](Cc2c[nH]c3ccccc23)NC(=O)[C@H](CCCN=C(N)N)NC(=O)[C@@H](Cc2c[nH]c3ccccc23)NC(=O)[C@H](Cc2ccc(O)cc2)NC(=O)[C@@H](NC(=O)[C@H](N)Cc2ccccc2)CSSC1(C)C)C(N)=O
EC50 [6]: Not Active

SMILES: C[C@@H](O)[C@H](NC(=O)[C@H]1NC(=O)[C@H](Cc2c[nH]c3ccccc23)NC(=O)[C@H](CCCNC(=N)N)NC(=O)[C@@H](Cc2ccccc2)NC(=O)[C@H](Cc2cnc[nH]2)NC(=O)[C@@H](NC(=O)[C@H](N)Cc2ccccc2)CSSC1(C)C)C(N)=O
EC50 (Melanocortin receptor 5 [2]): 0.14 nM | EC50 [3]: 6.9 nM | EC50 (Melanocortin receptor 4 [5]): 20 nM

SMILES: C[C@@H](O)[C@H](NC(=O)[C@H]1CSSC[C@H](NC(=O)[C@H](N)Cc2ccccc2)C(=O)N[C@H](Cc2cnc[nH]2)C(=O)N[C@H](Cc2ccccc2)C(=O)N[C@@H](CCCNC(=N)N)C(=O)N[C@H](Cc2c[nH]c3ccccc23)C(=O)N1)C(N)=O
IC50 [1]: Not Active | EC50 (Melanocortin receptor 5 [2]): 0.1 nM | EC50 [3]: 0.23 nM | EC50 (Melanocortin receptor 3 [4]): 0.23 nM | EC50 (Melanocortin receptor 4 [5]): 0.2 nM

SMILES: C[C@@H](O)[C@H](NC(=O)[C@H]1NC(=O)[C@H](Cc2c[nH]c3ccccc23)NC(=O)[C@H](CCCN=C(N)N)NC(=O)[C@@H](Cc2ccccc2)NC(=O)[C@H](Cc2c[nH]cn2)NC(=O)[C@@H](NC(=O)[C@H](N)Cc2ccccc2)CSSC1(C)C)C(N)=O
IC50 [1]: Not Active

SMILES: C[C@@H](O)[C@H](NC(=O)[C@@H]1NC(=O)[C@@H](Cc2c[nH]c3ccccc23)NC(=O)[C@H](CCCNC(=N)N)NC(=O)[C@@H](Cc2ccccc2)NC(=O)[C@@H](Cc2cnc[nH]2)NC(=O)[C@@H](NC(=O)[C@H](N)Cc2ccccc2)CSSC1(C)C)C(N)=O
EC50 (Melanocortin receptor 3 [4]): 64 nM

SMILES: C[C@@H](O)[C@H](NC(=O)[C@@H]1NC(=O)[C@H](Cc2c[nH]c3ccccc23)NC(=O)[C@H](CCCN=C(N)N)NC(=O)[C@H](Cc2c[nH]c3ccccc23)NC(=O)[C@H](Cc2ccccc2)NC(=O)[C@@H](NC(=O)[C@H](N)Cc2ccccc2)CSSC1(C)C)C(N)=O
EC50 [6]: Not Active

SMILES: C[C@@H](O)[C@H](NC(=O)[C@H]1CCCCNC(=O)C[C@H](NC(=O)[C@@H](N)Cc2ccccc2)C(=O)N[C@@H](Cc2cnc[nH]2)C(=O)N[C@H](Cc2ccccc2)C(=O)N[C@@H](CCCNC(=N)N)C(=O)N[C@H](Cc2c[nH]c3ccccc23)C(=O)N1)C(N)=O
EC50 (Melanocortin receptor 3 [4]): 0.23 nM

SMILES: C[C@@H](O)[C@H](NC(=O)[C@@H]1CCCCNC(=O)C[C@H](NC(=O)[C@H](N)Cc2ccccc2)C(=O)N[C@@H](Cc2c[nH]cn2)C(=O)N[C@H](Cc2ccccc2)C(=O)N[C@@H](CCCN=C(N)N)C(=O)N[C@@H](Cc2c[nH]c3ccccc23)C(=O)N1)C(N)=O
IC50 [1]: Not Active

SMILES: C[C@@H](O)[C@H](NC(=O)[C@H]1CSSC(C)(C)[C@H](NC(=O)[C@H](N)Cc2ccccc2)C(=O)N[C@@H](Cc2c[nH]cn2)C(=O)N[C@@H](Cc2ccccc2)C(=O)N[C@@H](CCCN)C(=O)N[C@H](Cc2c[nH]c3ccccc23)C(=O)N1)C(N)=O
EC50 [6]: Not Active | EC50 (Melanocortin receptor 5 [2]): 46 nM | EC50 [3]: 490 nM | IC50 [11]: Antagonist | EC50 (Melanocortin receptor 3 [4]): 59 nM | EC50 (Melanocortin receptor 4 [10]): Not Active

SMILES: C[C@@H](O)[C@H](NC(=O)[C@@H]1CCCCNC(=O)C[C@H](NC(=O)[C@H](N)Cc2ccccc2)C(=O)N[C@@H](Cc2cnc[nH]2)C(=O)N[C@H](Cc2ccccc2)C(=O)N[C@@H](CCCNC(=N)N)C(=O)N[C@@H](Cc2c[nH]c3ccccc23)C(=O)N1)C(N)=O
EC50 (Melanocortin receptor 5 [2]): 0.074 nM | EC50 [3]: 0.047 nM | EC50 (Melanocortin receptor 4 [5]): 0.38 nM

SMILES: C[C@@H](O)[C@H](NC(=O)[C@H]1NC(=O)[C@H](CO)NC(=O)[C@H](CCCN=C(N)N)NC(=O)[C@@H](Cc2c[nH]c3ccccc23)NC(=O)[C@H](Cc2ccc(O)cc2)NC(=O)[C@@H](NC(=O)[C@H](N)Cc2ccccc2)CSSC1(C)C)C(N)=O
EC50 [6]: Not Active

SMILES: C[C@@H](O)[C@H](NC(=O)[C@H]1NC(=O)[C@H](Cc2c[nH]c3ccccc23)NC(=O)[C@H](CCCN=C(N)N)NC(=O)[C@@H](Cc2c[nH]c3ccccc23)NC(=O)[C@H](Cc2ccccc2)NC(=O)[C@@H](NC(=O)[C@H](N)Cc2ccccc2)CSSC1(C)C)C(N)=O
EC50 [6]: Not Active
